Reference: ChEMBL document CHEMBL4138242, “Synthesis and antibacterial evaluation of novel cationic chalcone derivatives possessing broad spectrum antibacterial activity” (Eur J Med Chem, 2018)

system: Staphylococcus aureus; test: Antibacterial activity against Staphylococcus aureus ATCC 29213 after 16 to 20 hrs by broth microdilution method; type: functional; settings: not given
Method in brief: (§1)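 Broth microdilution per CLSI. Bacteria grown 4-6 h (about 10⁸ CFU/mL), then diluted to about 10⁶ CFU/mL. Medium: Mueller-Hinton broth, except Luria-Bertani broth for E. coli. Compounds in sterile water, twofold series 256-0.5 µg/mL, mixed 1:1 with inoculum, 37 °C for 16-20 h. MIC is the lowest concentration without visible growth. Duplicate wells; experiment repeated at least twice.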

Row | Compound | MIC [µg/mL]
1 | CCCCCCCC[N+](C)(C)CC(=O)Nc1ccc(C(=O)/C=C/c2ccc(OC)cc2)cc1.[Cl-] | 1

system: Enterococcus faecalis; test: Antibacterial activity against Enterococcus faecalis ATCC 29212 after 16 to 20 hrs by broth microdilution method; type: functional; settings: not given; method in brief: as §1

Row | Compound | MIC [µg/mL]
2 | CCCCCCCC[N+](C)(C)CC(=O)Nc1ccc(C(=O)/C=C/c2ccc(OC)cc2)cc1.[Cl-] | 2

system: Escherichia coli; test: Antibacterial activity against Escherichia coli ATCC 25922 after 16 to 20 hrs by broth microdilution method; type: functional; settings: not given; method in brief: as §1

Row | Compound | MIC [µg/mL]
3 | CCCCCCCC[N+](C)(C)CC(=O)Nc1ccc(C(=O)/C=C/c2ccc(OC)cc2)cc1.[Cl-] | 4

system: Salmonella enterica; test: Antibacterial activity against Salmonella enterica ATCC 13076 after 16 to 20 hrs by broth microdilution method; type: functional; settings: not given; method in brief: as §1

Row | Compound | MIC [µg/mL]
4 | CCCCCCCC[N+](C)(C)CC(=O)Nc1ccc(C(=O)/C=C/c2ccc(OC)cc2)cc1.[Cl-] | 4

system: not listed separately; test: Hemolytic activity in sheep RBC after 1 hr; type: ADME, cell-based, Ovis aries, Erythrocyte; settings: sheep red blood cells (erythrocytes)
Method in brief: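 Sheep red blood cells (150 µL suspension) mixed with 50 µL of compound dilutions (5120-10 µg/mL), 1 h at 37 °C, then centrifuged. Supernatant read at 540 nm. Percent hemolysis calculated relative to RBC-only control (0%) and 0.1% Triton X-100 (100%).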

Row | Compound | HC50 at 1 h [µg/mL]
5 | CCCCCCCC[N+](C)(C)CC(=O)Nc1ccc(C(=O)/C=C/c2ccc(OC)cc2)cc1.[Cl-] | 124

system: Staphylococcus aureus; test: Antibacterial activity against methicillin-resistant Staphylococcus aureus clinical isolate 1105183 cono7 after 16 to 20 hrs by broth microdilution method; type: functional; settings: not given
Method in brief: (§2)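 CLSI broth microdilution in Mueller-Hinton broth. A 4-6 h culture was diluted to about 10⁶ CFU/mL and mixed 1:1 with compound dilutions prepared at 256 to 0.5 µg/mL from aqueous stocks. Plates were incubated at 37 °C for 16-20 h and read visually for MIC. Each concentration was run in duplicate, and the experiment was repeated at least twice. Vancomycin and meropenem were comparators.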

Row | Compound | MIC [µg/mL]
6 | CCCCCCCC[N+](C)(C)CC(=O)Nc1ccc(C(=O)/C=C/c2ccc(OC)cc2)cc1.[Cl-] | 1

system: Staphylococcus aureus; test: Antibacterial activity against methicillin-resistant Staphylococcus aureus clinical isolate 20130911034sau after 16 to 20 hrs by broth microdilution method; type: functional; settings: not given; method in brief: as §2

Row | Compound | MIC [µg/mL]
7 | CCCCCCCC[N+](C)(C)CC(=O)Nc1ccc(C(=O)/C=C/c2ccc(OC)cc2)cc1.[Cl-] | 1

system: Staphylococcus aureus; test: Antibacterial activity against methicillin-resistant Staphylococcus aureus clinical isolate 0831010 after 16 to 20 hrs by broth microdilution method; type: functional; settings: not given; method in brief: as §2

Row | Compound | MIC [µg/mL]
8 | CCCCCCCC[N+](C)(C)CC(=O)Nc1ccc(C(=O)/C=C/c2ccc(OC)cc2)cc1.[Cl-] | 0.5

system: Staphylococcus aureus; test: Antibacterial activity against methicillin-resistant Staphylococcus aureus clinical isolate 1104060 after 16 to 20 hrs by broth microdilution method; type: functional; settings: not given; method in brief: as §2

Row | Compound | MIC [µg/mL]
9 | CCCCCCCC[N+](C)(C)CC(=O)Nc1ccc(C(=O)/C=C/c2ccc(OC)cc2)cc1.[Cl-] | 8

system: Staphylococcus aureus; test: Antibacterial activity against methicillin-resistant Staphylococcus aureus clinical isolate 20131012632sau after 16 to 20 hrs by broth microdilution method; type: functional; settings: not given; method in brief: as §2

Row | Compound | MIC [µg/mL]
10 | CCCCCCCC[N+](C)(C)CC(=O)Nc1ccc(C(=O)/C=C/c2ccc(OC)cc2)cc1.[Cl-] | 4

system: Staphylococcus aureus; test: Antibacterial activity against methicillin-resistant Staphylococcus aureus clinical isolate 1207007 after 16 to 20 hrs by broth microdilution method; type: functional; settings: not given; method in brief: as §2

Row | Compound | MIC [µg/mL]
11 | CCCCCCCC[N+](C)(C)CC(=O)Nc1ccc(C(=O)/C=C/c2ccc(OC)cc2)cc1.[Cl-] | 0.5

system: Staphylococcus aureus; test: Antibacterial activity against methicillin-resistant Staphylococcus aureus clinical isolate 1-may after 16 to 20 hrs by broth microdilution method; type: functional; settings: not given; method in brief: as §2

Row | Compound | MIC [µg/mL]
12 | CCCCCCCC[N+](C)(C)CC(=O)Nc1ccc(C(=O)/C=C/c2ccc(OC)cc2)cc1.[Cl-] | 1

system: Staphylococcus aureus; test: Antibacterial activity against methicillin-resistant Staphylococcus aureus clinical isolate 0906202 after 16 to 20 hrs by broth microdilution method; type: functional; settings: not given; method in brief: as §2

Row | Compound | MIC [µg/mL]
13 | CCCCCCCC[N+](C)(C)CC(=O)Nc1ccc(C(=O)/C=C/c2ccc(OC)cc2)cc1.[Cl-] | 1

system: Staphylococcus aureus; test: Antibacterial activity against methicillin-resistant Staphylococcus aureus clinical isolate 1208143 after 16 to 20 hrs by broth microdilution method; type: functional; settings: not given; method in brief: as §2

Row | Compound | MIC [µg/mL]
14 | CCCCCCCC[N+](C)(C)CC(=O)Nc1ccc(C(=O)/C=C/c2ccc(OC)cc2)cc1.[Cl-] | 1

system: Klebsiella pneumoniae; test: Antibacterial activity against drug-resistant carbapenemase producing Klebsiella pneumoniae clinical isolate KP-14-8 after 16 to 20 hrs by broth microdilution method; type: functional; settings: not given; method in brief: as §2

Row | Compound | MIC [µg/mL]
15 | CCCCCCCC[N+](C)(C)CC(=O)Nc1ccc(C(=O)/C=C/c2ccc(OC)cc2)cc1.[Cl-] | 8

system: Klebsiella pneumoniae; test: Antibacterial activity against drug-resistant carbapenemase producing Klebsiella pneumoniae clinical isolate KP-13-45 after 16 to 20 hrs by broth microdilution method; type: functional; settings: not given; method in brief: as §2

Row | Compound | MIC [µg/mL]
16 | CCCCCCCC[N+](C)(C)CC(=O)Nc1ccc(C(=O)/C=C/c2ccc(OC)cc2)cc1.[Cl-] | 8

system: Klebsiella pneumoniae; test: Antibacterial activity against drug-resistant carbapenemase producing Klebsiella pneumoniae clinical isolate KP-14-3 after 16 to 20 hrs by broth microdilution method; type: functional; settings: not given; method in brief: as §2

Row | Compound | MIC [µg/mL]
17 | CCCCCCCC[N+](C)(C)CC(=O)Nc1ccc(C(=O)/C=C/c2ccc(OC)cc2)cc1.[Cl-] | 8

system: Klebsiella pneumoniae; test: Antibacterial activity against drug-resistant carbapenemase producing Klebsiella pneumoniae clinical isolate KP-14-1 after 16 to 20 hrs by broth microdilution method; type: functional; settings: not given; method in brief: as §2

Row | Compound | MIC [µg/mL]
18 | CCCCCCCC[N+](C)(C)CC(=O)Nc1ccc(C(=O)/C=C/c2ccc(OC)cc2)cc1.[Cl-] | 8

system: Klebsiella pneumoniae; test: Antibacterial activity against drug-resistant carbapenemase producing Klebsiella pneumoniae clinical isolate KP-14-4 after 16 to 20 hrs by broth microdilution method; type: functional; settings: not given; method in brief: as §2

Row | Compound | MIC [µg/mL]
19 | CCCCCCCC[N+](C)(C)CC(=O)Nc1ccc(C(=O)/C=C/c2ccc(OC)cc2)cc1.[Cl-] | 4

system: Klebsiella pneumoniae; test: Antibacterial activity against drug-resistant carbapenemase producing Klebsiella pneumoniae clinical isolate KP-13-54 after 16 to 20 hrs by broth microdilution method; type: functional; settings: not given; method in brief: as §2

Row | Compound | MIC [µg/mL]
20 | CCCCCCCC[N+](C)(C)CC(=O)Nc1ccc(C(=O)/C=C/c2ccc(OC)cc2)cc1.[Cl-] | 8

system: Klebsiella pneumoniae; test: Antibacterial activity against drug-resistant carbapenemase producing Klebsiella pneumoniae clinical isolate KP-14-2 after 16 to 20 hrs by broth microdilution method; type: functional; settings: not given; method in brief: as §2

Row | Compound | MIC [µg/mL]
21 | CCCCCCCC[N+](C)(C)CC(=O)Nc1ccc(C(=O)/C=C/c2ccc(OC)cc2)cc1.[Cl-] | 2
